High-throughput results deposited in PubChem BioAssay by The Scripps Research Institute Molecular Screening Center.
NPY1 pot ag: human NPY-Y1 potentiation or agonism, primary screen | P25929 | NPY-Y1 expressing cells, potentiator/agonist activation | activation, % at 3.6 µM | 220,000 tested, 0.37% active | AID 1304; in the data active means activation above about 33%, passing the limit was not always enough;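 further: cells stimulated with NPY at EC10 then isoproterenol at EC100; 0% = low agonist plus stimulus and 100% = saturating agonist plus stimulus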
NPY2 pot ag: potentiates or activates human NPY-Y2 receptor; P49146; cells expressing NPY-Y2, potentiator/agonist read-out; activation, % at 3.6 µM; 220,000 tested, 0.45% active; AID 1359; in the data active means activation above about 27%;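 further: cells stimulated with NPY near EC25 plus isoproterenol at EC100; 0% = vehicle plus submaximal agonist and 100% = vehicle plus saturating agonist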
Target sequence (P49146 whole entry, looked up): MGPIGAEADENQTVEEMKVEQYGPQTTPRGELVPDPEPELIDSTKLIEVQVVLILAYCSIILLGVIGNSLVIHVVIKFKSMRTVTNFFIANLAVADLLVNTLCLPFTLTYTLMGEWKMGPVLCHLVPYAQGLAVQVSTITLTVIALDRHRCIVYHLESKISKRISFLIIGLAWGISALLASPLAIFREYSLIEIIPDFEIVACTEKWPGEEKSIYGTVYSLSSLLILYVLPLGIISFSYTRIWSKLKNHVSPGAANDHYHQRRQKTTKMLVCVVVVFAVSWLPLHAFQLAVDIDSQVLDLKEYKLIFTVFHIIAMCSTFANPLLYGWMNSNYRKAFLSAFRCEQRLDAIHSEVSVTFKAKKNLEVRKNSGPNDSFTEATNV
NPY Y1 blocker: blocks the human neuropeptide Y Y1 receptor. inhibition, % at 3.6 µM. AID 1040. HEK293-CNG Y1 cells, membrane potential fluorescence; NPY at EC95, then isoproterenol. P25929. 200,000 tested, 1% active;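 active means inhibition above the campaign mean inhibition of all tested compounds plus 3 SD, cut at about 20% in these data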;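 further: 0% = DMSO wells given NPY plus isoproterenol and 100% = isoproterenol alone without NPY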
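Test system – HEK293 Y1/CNG channel cell line · Also added – NPY agonist 25 nM, then isoproterenol 1 µM plus Ro 20-1724 25 µM · Compound dosing – one concentration, 3.6 µM, in 0.4% DMSO · Schedule – compound incubation 1 h at room temperature, readout 45 min post-stimulation · Technique – fluorescence, membrane potential probe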
NPY Y2 blocker: antagonists of human neuropeptide Y receptor Y2; inhibition, % at 2.7 µM; AID 793; NPY-Y2 expressing cells, antagonist mode; 140,000 tested, 0.99% active; in the data active means inhibition above about 17%;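 further: 0% = vehicle with agonist challenge and 100% = reference antagonist with challenge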
NPY-Y1 pot conf: human NPY-Y1 potentiation or agonism, confirmation; shares compounds with NPY1 pot ag; cell-based NPY-Y1 potentiator/agonist assay; activation, % at 3.6 µM; 280 tested, 20% active; AID 1546; in the data active means activation above about 45%;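 further: cells challenged with NPY at its EC10 plus isoproterenol stimulus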
NPY-Y2 counter: potentiates or activates NPY-Y2, counter-screen for NPY-Y1 hits. shares compounds with NPY1 pot ag. HEK293-CNG cells, membrane-potential fluorescence (FLIPR), 1536-well. activation, % at 3.6 µM. 280 tested, 20% active
NPY-Y1 agonist: human NPY-Y1 agonism as potentiator counter-screen; 280 tested, 50% active; HEK293 Y1-CNGC, membrane potential fluorescence, agonist mode; AID 1697; shares compounds with NPY1 pot ag; activation, % at 3.6 µM;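 active means percent activation above the mean of DMSO-only control wells plus 3 SD of those wells, cut at about 18% in these data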;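 further: cells challenged with isoproterenol plus Ro 20-1724 with no NPY in test wells; Y1 agonism lowers isoproterenol-driven cAMP and reduces probe fluorescence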
NPY-Y2 ag: activates human NPY-Y2, counter-screen for NPY-Y1 hits. shares compounds with NPY1 pot ag. HEK293 Y2-CNGC, membrane potential fluorescence, agonist mode. activation, % at 3.6 µM. 280 tested, 67% active. AID 1698;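 active means activation above the solvent-only control wells' mean plus 3 SD, cut at about 11% in these data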;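 further: 0% = DMSO with isoproterenol and 100% = 40 nM NPY maximal response; agonism lowers cAMP so well fluorescence drops in active wells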
CNGC inh 2: CNG channel inhibition, counter-screen for NPY-Y1 potentiators | HEK293-CNG parental, isoproterenol cAMP, membrane potential fluorescence | AID 1704 | shares compounds with NPY1 pot ag | 280 tested, 42% active | inhibition, % at 3.6 µM;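 active means inhibition above the mean of stimulated solvent-only control wells plus 3 SD, cut at about 22% in these data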;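 further: 0% = isoproterenol-stimulated DMSO wells and 100% = unstimulated DMSO wells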
NPY-Y2 pot conf: human NPY-Y2 potentiation or agonism, confirmation; shares compounds with NPY2 pot ag; cell-based NPY-Y2 potentiator/agonist assay; activation, % at 3.6 µM; 450 tested, 20% active; AID 1539
NPY-Y1 potentiator: counter-screen for NPY-Y2 potentiators or agonists: NPY-Y1 potentiators or agonists; shares compounds with NPY2 pot ag; Y1 HEK293-CNG cells, membrane potential fluorescence; activation, % at 3.6 µM; 450 tested, 20% active; AID 1651; in the data active means activation above about 45%;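 further: cells stimulated with submaximal NPY then isoproterenol with phosphodiesterase inhibitor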
NPY-Y1 agonist 2: human NPY-Y1 agonism as NPY-Y2 potentiator counter-screen | HEK293 Y1-CNGC, membrane potential fluorescence | AID 1702 | activation, % at 3.6 µM | 450 tested, 37% active | shares compounds with NPY2 pot ag;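 active means activation above the mean of DMSO-only control wells plus 3 SD, cut at about 18% in these data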;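 further: cells stimulated with 1 µM isoproterenol plus the PDE inhibitor Ro 20-1724; 0% = isoproterenol with DMSO and no NPY and 100% = 40 nM NPY; Y1 agonists lower the membrane potential dye signal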
CNGC inh: counter-screen for NPY-Y2 potentiators: inhibitors of CNG channel activity; shares compounds with NPY2 pot ag; HEK293-CNG parental, isoproterenol cAMP, membrane potential fluorescence; inhibition, % at 3.6 µM; 450 tested, 32% active; AID 1703;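 active means inhibition above the control-well mean plus 3 SD of those wells, cut at about 22% in these data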;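 further: 0% = DMSO with isoproterenol and 100% = DMSO without isoproterenol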
NPY-Y2 ag 2: activates human NPY-Y2 receptor in potentiator counter-screen; shares compounds with NPY2 pot ag; HEK293 Y2/CNGC cells, membrane potential fluorescence, agonist mode; activation, % at 3.6 µM; 450 tested, 56% active;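 active means activation above the mean of solvent-only control wells plus 3 SD, cut at about 10% in these data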;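 further: cells stimulated by isoproterenol with no NPY added so direct agonism is tested; 0% = DMSO with isoproterenol alone and 100% = NPY at EC100 plus isoproterenol; agonism lowers probe fluorescence through less cAMP and CNG channel opening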
Numbers without * were called inactive; nt = no result given. In the library only some 1.9% were active in any assay of this set; here they are far more common. Unless noted, no stated cut-off is given here; in the data, active means activation above about 33%; inactive means the rest.

SMILES	NPY1 pot ag	NPY2 pot ag	NPY Y1 blocker	NPY Y2 blocker	NPY-Y2 pot conf	NPY-Y1 potentiator	NPY-Y1 agonist 2	CNGC inh	NPY-Y2 ag 2	others
CN1CCN(Cc2cc(C(C)(C)C)c(O)c(C(C)(C)C)c2)CC1	77*	51*	0	6	nt	nt	nt	nt	nt
Cc1ccc(N)c(C(=O)c2ccccc2)c1	98*	104*	-9	3	nt	nt	nt	nt	nt
CN(N)N=Nc1nc2c([nH]1)c(=O)n(C)c(=O)n2C	-4	-14	nt	nt	nt	nt	nt	nt	nt
CCn1c(O)c(C=NCCN2CCOCC2)c(=O)[nH]c1=S	-11	-10	nt	nt	nt	nt	nt	nt	nt
COc1ccc(OC)c2c1CCC1NCCOC21 (centres undefined)	-14	1	8	5	nt	nt	nt	nt	nt
CN1CCN(c2ccc([N+](=O)[O-])cc2Cl)CC1	8	12	3	nt	nt	nt	nt	nt	nt
CN1CCN(c2ccc([N+](=O)[O-])c3cccnc23)CC1	-22	-11	3	4	nt	nt	nt	nt	nt
Cc1cc(C)n(-c2ccc(NN=C(C#N)C#N)cc2)n1	41	42*	nt	nt	9	1	-1	5	4
O=P(Nc1ccccc1)(Nc1ccccc1)Oc1ccc(Cl)cc1	41*	14	-2	1	nt	nt	nt	nt	nt	NPY-Y1 pot conf=33;NPY-Y2 counter=20;NPY-Y1 agonist=23*;NPY-Y2 ag=22*;CNGC inh 2=44*
CCC(=NCc1ccc(F)cc1)c1c(O)n(C)c(=O)n(C)c1=O	37*	0	4	3	nt	nt	nt	nt	nt	NPY-Y1 pot conf=-22;NPY-Y2 counter=-13;NPY-Y1 agonist=-24;NPY-Y2 ag=-9;CNGC inh 2=-16
